Key:
Format in all cases: functional
Settings in all cases: read-out: DIZ
Staphylococcus aureus = test: Antimicrobial activity against Staphylococcus aureus at 1 mg/ml after 24 hrs by agar well diffusion method
Procedure, shortened: (§1)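 A 0.1 mL aliquot of each bacterial strain was spread on nutrient agar. 4 mm wells were cut with a sterile cork borer and filled with compound in DMSO at a final concentration of 1 mg mL-1. Plates were incubated at 37 °C for 24 h. The inhibition zone diameter around each well was measured and averaged over triplicate measurements.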

Bacillus subtilis = test: Antimicrobial activity against Bacillus subtilis at 1 mg/ml after 24 hrs by agar well diffusion method; procedure, shortened: as §1
Candida albicans = test: Antimicrobial activity against Candida albicans at 1 mg/ml after 48 hrs by agar well diffusion method
Procedure, shortened: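 A 0.1 mL aliquot of the yeast was spread on potato dextrose agar. 4 mm cork-borer wells received compound in DMSO at a final concentration of 1 mg mL-1. Plates were incubated at 25 °C for 48 h. The inhibition zone diameter was read and averaged over triplicate measurements.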

Escherichia coli = test: Antimicrobial activity against Escherichia coli at 1 mg/ml after 24 hrs by agar well diffusion method; procedure, shortened: as §1

Question: What does the source list for `Cc1[nH]c2ccccc2c1C(=O)c1nn(-c2ccccc2)nc1NC(=O)/C(C#N)=C/N(C)C`?
Answer: zone of inhibition at 1000 µg/mL (Staphylococcus aureus): 0 mm; zone of inhibition at 1000 µg/mL (Bacillus subtilis): 2.5 mm; zone of inhibition at 1000 µg/mL (Candida albicans): 0 mm; zone of inhibition at 1000 µg/mL (Escherichia coli): 0 mm

Question: Which zone of inhibition at 1000 µg/mL (Staphylococcus aureus) does the source give for `Cn1cc(C(=O)c2nn(-c3ccccc3)nc2N)c2ccccc21` here?
Answer: 12.2 mm

Question: What about the zone of inhibition at 1000 µg/mL (Bacillus subtilis) of the same compound?
Answer: 6 mm

Question: What about the zone of inhibition at 1000 µg/mL (Candida albicans) of the same compound?
Answer: 10.7 mm

Question: What about the zone of inhibition at 1000 µg/mL (Escherichia coli) of the same compound?
Answer: 6.7 mm

Question: For `Cc1[nH]c2ccccc2c1C(=O)c1nn(-c2ccccc2)nc1N`, which zone of inhibition at 1000 µg/mL (Staphylococcus aureus) is on record?
Answer: 12 mm

Question: And the zone of inhibition at 1000 µg/mL (Bacillus subtilis)?
Answer: 12 mm

Question: And the zone of inhibition at 1000 µg/mL (Candida albicans)?
Answer: 8.7 mm

Question: What about the zone of inhibition at 1000 µg/mL (Escherichia coli) of the same compound?
Answer: 8.7 mm

Question: Which zone of inhibition at 1000 µg/mL (Staphylococcus aureus) does the source give for `Cc1[nH]c2ccccc2c1C(=O)c1nn(-c2ccccc2)nc1NC(=O)CC#N` here?
Answer: 0 mm

Question: And the zone of inhibition at 1000 µg/mL (Bacillus subtilis)?
Answer: 9.3 mm

Question: What about the zone of inhibition at 1000 µg/mL (Candida albicans) of the same compound?
Answer: 0 mm

Question: And the zone of inhibition at 1000 µg/mL (Escherichia coli)?
Answer: 6.2 mm

Question: What does the source list for `Cc1[nH]c2ccccc2c1C(=O)c1nn(-c2ccccc2)nc1NC(=O)c1cn[nH]c1N`?
Answer: zone of inhibition at 1000 µg/mL (Staphylococcus aureus): 0 mm; zone of inhibition at 1000 µg/mL (Bacillus subtilis): 11.3 mm; zone of inhibition at 1000 µg/mL (Candida albicans): 0 mm; zone of inhibition at 1000 µg/mL (Escherichia coli): 0 mm

Question: For `Cn1cc(C(=O)c2nn(-c3ccccc3)nc2NC(=O)CC#N)c2ccccc21`, which zone of inhibition at 1000 µg/mL (Staphylococcus aureus) is on record?
Answer: 0 mm

Question: What about the zone of inhibition at 1000 µg/mL (Bacillus subtilis) of the same compound?
Answer: 6 mm

Question: And the zone of inhibition at 1000 µg/mL (Candida albicans)?
Answer: 0 mm

Question: And the zone of inhibition at 1000 µg/mL (Escherichia coli)?
Answer: 0 mm

Question: Which results are given for `Cc1[nH]c2ccccc2c1-c1c(C#N)c(=O)[nH]c2nn(-c3ccccc3)nc12`?
Answer: zone of inhibition at 1000 µg/mL (Staphylococcus aureus): 0 mm; zone of inhibition at 1000 µg/mL (Bacillus subtilis): 6 mm; zone of inhibition at 1000 µg/mL (Candida albicans): 0 mm; zone of inhibition at 1000 µg/mL (Escherichia coli): 4 mm

Question: Which zone of inhibition at 1000 µg/mL (Staphylococcus aureus) does the source give for `Cc1[nH]c2ccccc2c1C(=O)c1nn(-c2ccccc2)nc1NC(=O)c1cnn2c(-c3ccccc3)ccnc12` here?
Answer: 0 mm

Question: What about the zone of inhibition at 1000 µg/mL (Bacillus subtilis) of the same compound?
Answer: 8 mm

Question: And the zone of inhibition at 1000 µg/mL (Candida albicans)?
Answer: 0 mm

Question: And the zone of inhibition at 1000 µg/mL (Escherichia coli)?
Answer: 5 mm

Question: Which zone of inhibition at 1000 µg/mL (Staphylococcus aureus) does the source give for `Cn1cc(C(=O)c2nn(-c3ccccc3)nc2NC(=O)c2cnn3c(-c4cccs4)ccnc23)c2ccccc21` here?
Answer: 0 mm

Question: And the zone of inhibition at 1000 µg/mL (Bacillus subtilis)?
Answer: 4 mm

Question: And the zone of inhibition at 1000 µg/mL (Candida albicans)?
Answer: 5.7 mm

Question: What about the zone of inhibition at 1000 µg/mL (Escherichia coli) of the same compound?
Answer: 0 mm

Question: Which results are given for `Cn1cc(C(=O)CC#N)c2ccccc21`?
Answer: zone of inhibition at 1000 µg/mL (Staphylococcus aureus): 0 mm; zone of inhibition at 1000 µg/mL (Bacillus subtilis): 2 mm; zone of inhibition at 1000 µg/mL (Candida albicans): 0 mm; zone of inhibition at 1000 µg/mL (Escherichia coli): 0 mm

Question: Which results are given for `Cc1[nH]c2ccccc2c1C(=O)CC#N`?
Answer: zone of inhibition at 1000 µg/mL (Staphylococcus aureus): 0 mm; zone of inhibition at 1000 µg/mL (Bacillus subtilis): 3.3 mm; zone of inhibition at 1000 µg/mL (Candida albicans): 0 mm; zone of inhibition at 1000 µg/mL (Escherichia coli): 0 mm

Question: `Cn1cc(C(=O)/C(C#N)=N/Nc2ccccc2)c2ccccc21` was tested. Which zone of inhibition at 1000 µg/mL (Staphylococcus aureus) did it give?
Answer: 0 mm

Question: And the zone of inhibition at 1000 µg/mL (Bacillus subtilis)?
Answer: 2.7 mm

Question: What about the zone of inhibition at 1000 µg/mL (Candida albicans) of the same compound?
Answer: 0 mm

Question: And the zone of inhibition at 1000 µg/mL (Escherichia coli)?
Answer: 0 mm

Question: Which results are given for `Cc1[nH]c2ccccc2c1C(=O)/C(C#N)=N/Nc1ccccc1`?
Answer: zone of inhibition at 1000 µg/mL (Staphylococcus aureus): 0 mm; zone of inhibition at 1000 µg/mL (Bacillus subtilis): 1.3 mm; zone of inhibition at 1000 µg/mL (Candida albicans): 0 mm; zone of inhibition at 1000 µg/mL (Escherichia coli): 0 mm

Question: Which results are given for `CN(C)/C=C(\C#N)C(=O)Nc1nn(-c2ccccc2)nc1C(=O)c1cn(C)c2ccccc12`?
Answer: zone of inhibition at 1000 µg/mL (Staphylococcus aureus): 0 mm; zone of inhibition at 1000 µg/mL (Bacillus subtilis): 3.3 mm; zone of inhibition at 1000 µg/mL (Candida albicans): 0 mm; zone of inhibition at 1000 µg/mL (Escherichia coli): 0 mm

Question: Which zone of inhibition at 1000 µg/mL (Staphylococcus aureus) does the source give for `Cn1cc(C(=O)c2nn(-c3ccccc3)nc2NC(=O)c2cn[nH]c2N)c2ccccc21` here?
Answer: 0 mm

Question: And the zone of inhibition at 1000 µg/mL (Bacillus subtilis)?
Answer: 2.7 mm

Question: What about the zone of inhibition at 1000 µg/mL (Candida albicans) of the same compound?
Answer: 0 mm

Question: What about the zone of inhibition at 1000 µg/mL (Escherichia coli) of the same compound?
Answer: 0 mm

Question: For `Cn1cc(-c2c(C#N)c(=O)[nH]c3nn(-c4ccccc4)nc23)c2ccccc21`, which zone of inhibition at 1000 µg/mL (Staphylococcus aureus) is on record?
Answer: 0 mm

Question: And the zone of inhibition at 1000 µg/mL (Bacillus subtilis)?
Answer: 2 mm

Question: What about the zone of inhibition at 1000 µg/mL (Candida albicans) of the same compound?
Answer: 0 mm

Question: And the zone of inhibition at 1000 µg/mL (Escherichia coli)?
Answer: 0 mm

Question: `Cn1cc(C(=O)c2nn(-c3ccccc3)nc2NC(=O)c2cnn3c(-c4ccccc4)ccnc23)c2ccccc21` was tested. Which zone of inhibition at 1000 µg/mL (Staphylococcus aureus) did it give?
Answer: 0 mm

Question: And the zone of inhibition at 1000 µg/mL (Bacillus subtilis)?
Answer: 3.3 mm

Question: And the zone of inhibition at 1000 µg/mL (Candida albicans)?
Answer: 0 mm

Question: What about the zone of inhibition at 1000 µg/mL (Escherichia coli) of the same compound?
Answer: 0 mm

Question: Which results are given for `Cc1cccc(-c2ccnc3c(C(=O)Nc4nn(-c5ccccc5)nc4C(=O)c4cn(C)c5ccccc45)cnn23)n1`?
Answer: zone of inhibition at 1000 µg/mL (Staphylococcus aureus): 0 mm; zone of inhibition at 1000 µg/mL (Bacillus subtilis): 2.7 mm; zone of inhibition at 1000 µg/mL (Candida albicans): 0 mm; zone of inhibition at 1000 µg/mL (Escherichia coli): 0 mm

Question: For `Cn1cc(C(=O)c2nn(-c3ccccc3)nc2NC(=O)/C(C#N)=C/C=C/c2ccccc2)c2ccccc21`, which zone of inhibition at 1000 µg/mL (Staphylococcus aureus) is on record?
Answer: 0 mm

Question: And the zone of inhibition at 1000 µg/mL (Bacillus subtilis)?
Answer: 2.7 mm

Question: What about the zone of inhibition at 1000 µg/mL (Candida albicans) of the same compound?
Answer: 0 mm

Question: What about the zone of inhibition at 1000 µg/mL (Escherichia coli) of the same compound?
Answer: 0 mm

Question: How did the zone of inhibition at 1000 µg/mL (Bacillus subtilis) turn out when `Cc1[nH]c2ccccc2c1C(=O)c1nn(-c2ccccc2)nc1NC(=O)/C(C#N)=C/C=C/c1ccccc1` was run?
Answer: 3 mm

Question: And the zone of inhibition at 1000 µg/mL (Candida albicans)?
Answer: 0 mm

Question: And the zone of inhibition at 1000 µg/mL (Escherichia coli)?
Answer: 0 mm

Question: `CC1(C)S[C@@H]2[C@H](NC(=O)[C@H](N)c3ccccc3)C(=O)N2[C@H]1C(=O)O` [AMPICILLIN] was tested. Which zone of inhibition at 1000 µg/mL (Staphylococcus aureus) did it give?
Answer: 5 mm

Question: And the zone of inhibition at 1000 µg/mL (Bacillus subtilis)?
Answer: 1 mm

Question: What about the zone of inhibition at 1000 µg/mL (Escherichia coli) of the same compound?
Answer: 22 mm

From ChEMBL document CHEMBL1772934, “Applications of 2-arylhydrazononitriles in synthesis: preparation of new indole containing 1,2,3-triazole, pyrazole and pyrazolo[1,5-a]pyrimidine derivatives and evaluation of their antimicrobial activities” (2011)
